Data published in ChEMBL document CHEMBL4184225, “Discovery of selective 2,4-diaminoquinazoline toll-like receptor 7 (TLR 7) agonists” (Bioorg Med Chem Lett, 2018).

Experiments:
Homo sapiens = organism: Homo sapiens; assay: Selectivity index, ratio of MEC for agonist activity at human TLR8 expressed in HEK293 cells to MEC for agonist activity at human TLR7 expressed in HEK293 cells as; type: cell-based
Method in brief: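 Ratio of TLR8 to TLR7 LEC from HEK293 NFκB-luciferase reporter assays. Cells were transiently transfected with TLR7 or TLR8 construct plus NFκB-luc and treated with compound for 6 h at 37°C. LEC is the lowest concentration with signal at least two-fold above the assay SD, from quadruplicate dose-response curves.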

Cytochrome P450 3A4 = Cytochrome P450 3A4 (Homo sapiens, UniProt P08684); assay: Inhibition of CYP3A4 (unknown origin); type: ADME
Cytochrome P450 1A2 = biological target: T1, Cytochrome P450 1A2 (Homo sapiens, UniProt P05177); assay: Inhibition of CYP1A2 (unknown origin); type: ADME
T1 sequence (P05177 whole entry): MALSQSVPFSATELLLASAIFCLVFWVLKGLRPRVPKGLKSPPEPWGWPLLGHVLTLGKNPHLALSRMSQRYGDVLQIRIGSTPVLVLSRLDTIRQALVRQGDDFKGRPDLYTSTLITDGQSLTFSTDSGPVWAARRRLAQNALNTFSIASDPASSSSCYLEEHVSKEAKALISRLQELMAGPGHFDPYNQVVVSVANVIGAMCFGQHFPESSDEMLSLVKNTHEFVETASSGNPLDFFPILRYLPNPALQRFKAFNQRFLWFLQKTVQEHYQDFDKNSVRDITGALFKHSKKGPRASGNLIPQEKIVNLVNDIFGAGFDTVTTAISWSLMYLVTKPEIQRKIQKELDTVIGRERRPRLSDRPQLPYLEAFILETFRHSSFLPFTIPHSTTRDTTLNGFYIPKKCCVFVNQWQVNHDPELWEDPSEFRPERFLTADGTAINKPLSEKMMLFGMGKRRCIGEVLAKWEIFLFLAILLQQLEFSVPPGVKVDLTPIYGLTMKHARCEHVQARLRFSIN

Cytochrome P450 2C8 = biological target: T2, Cytochrome P450 2C8 (Homo sapiens, UniProt P10632); assay: Inhibition of CYP2C8 (unknown origin); type: ADME
T2 sequence (P10632 whole entry): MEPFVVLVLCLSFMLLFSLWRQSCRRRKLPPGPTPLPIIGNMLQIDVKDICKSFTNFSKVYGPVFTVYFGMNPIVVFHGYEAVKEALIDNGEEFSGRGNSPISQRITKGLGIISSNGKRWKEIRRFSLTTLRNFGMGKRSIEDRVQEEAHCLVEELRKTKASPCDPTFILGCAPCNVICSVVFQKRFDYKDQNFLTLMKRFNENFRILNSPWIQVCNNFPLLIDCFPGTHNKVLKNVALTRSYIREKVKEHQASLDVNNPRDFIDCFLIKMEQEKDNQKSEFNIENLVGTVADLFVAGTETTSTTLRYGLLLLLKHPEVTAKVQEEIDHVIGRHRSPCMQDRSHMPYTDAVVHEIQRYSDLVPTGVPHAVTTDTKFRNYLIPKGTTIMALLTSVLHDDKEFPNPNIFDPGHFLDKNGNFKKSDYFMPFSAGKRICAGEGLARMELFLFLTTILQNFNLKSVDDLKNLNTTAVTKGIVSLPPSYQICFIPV

Cytochrome P450 2D6 = Cytochrome P450 2D6 (Homo sapiens, UniProt P10635); assay: Inhibition of CYP2D6 (unknown origin); type: ADME
[1] = Tmax in Sprague-Dawley rat at 10 mg/kg, po; type: ADME, organism-based; settings: in vivo
Method in brief: (§1)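 Healthy male Sprague-Dawley rats given a single oral dose of 10 mg/kg. Portal vein plasma, systemic plasma and liver sampled. Cmax and Tmax determined, and AUC over 0–last. Liver/plasma ratio calculated from AUC(0-last).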

[2] = Cmax in Sprague-Dawley rat portal vein at 10 mg/kg, po; type: ADME, organism-based; design: dose 10 mg/kg, route oral; method in brief: as §1
[3] = Cmax in Sprague-Dawley rat plasma at 10 mg/kg, po; type: ADME, organism-based; design: dose 10 mg/kg, route oral; method in brief: as §1
[4] = AUClast in Sprague-Dawley rat portal vein at 10 mg/kg, po; type: ADME, organism-based; design: dose 10 mg/kg, time 0 - last, route oral; method in brief: as §1
[5] = AUClast in Sprague-Dawley rat plasma at 10 mg/kg, po; type: ADME, organism-based; design: dose 10 mg/kg, time 0 - last, route oral; method in brief: as §1
[6] = AUClast in Sprague-Dawley rat liver at 10 mg/kg, po; type: ADME, organism-based; settings: in vivo; method in brief: as §1
[7] = Ratio of AUClast in liver to AUClast in plasma of Sprague-Dawley rat at 10 mg/kg, po; type: ADME, organism-based; settings: liver and plasma; method in brief: as §1
Mus musculus [8] = assay: Induction of IFN-alpha production in C57BL/6 mouse plasma assessed as time for peak induction of IFN-alpha at 5 mg/kg, po administered as single dose by ELISA; type: functional
Method in brief: (§2)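 Healthy C57BL/6 mice given a single oral dose (1 or 5 mg/kg). Mouse IFN-α measured by ELISA in plasma and liver homogenates over time. Peak level (Fmax) and time of peak recorded. Three mice per time point, reported as geometric mean.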

[9] = Tmax in C57BL/6 mouse at 5 mg/kg, po administered as single dose; type: ADME, organism-based; settings: in vivo
Method in brief: (§3)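 Healthy C57BL/6 mice given a single oral dose (1 or 5 mg/kg). Plasma and liver drug levels measured over time to give Tmax, Cmax and AUC0-last. Three mice per time point, reported as geometric mean.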

[10] = Cmax in C57BL/6 mouse liver at 5 mg/kg, po administered as single dose; type: ADME, organism-based; design: dose 5 mg/kg, route oral; settings: in vivo; method in brief: as §3
[11] = AUClast in C57BL/6 mouse plasma at 5 mg/kg, po administered as single dose; type: ADME, organism-based; design: dose 5 mg/kg, route oral, time 0 - last; method in brief: as §3
[12] = AUClast in C57BL/6 mouse liver at 5 mg/kg, po administered as single dose; type: ADME, organism-based; settings: in vivo; method in brief: as §3
Mus musculus [13] = assay: Induction of IFN-alpha production in C57BL/6 mouse plasma assessed as peak IFN-alpha level at 5 mg/kg, po administered as single dose by ELISA; type: functional; method in brief: as §2
Mus musculus [14] = assay: Induction of IFN-alpha production in C57BL/6 mouse liver assessed as peak IFN-alpha level at 5 mg/kg, po administered as single dose by ELISA; type: functional; method in brief: as §2
[15] = Oral bioavailability in Sprague-Dawley rat at 10 mg/kg; type: ADME, organism-based; settings: in vivo
[16] = Cmax in Sprague-Dawley rat liver at 10 mg/kg, po
[17] = Metabolic stability in rat liver microsomes assessed as drug metabolism after 15 mins at 1 uM
[18] = Plasma clearance in Sprague-Dawley rat at 2.5 mg/kg, iv; type: ADME, organism-based
Rattus norvegicus = assay: Plasma clearance in Sprague-Dawley rat at 2.5 mg/kg, iv relative hepatic blood flow; type: ADME, organism-based; settings: in vivo
Mus musculus [19] = assay: Induction of IFN-alpha production in C57BL/6 mouse plasma assessed as time for peak induction of IFN-alpha at 1 mg/kg, po administered as single dose by ELISA; type: functional; method in brief: as §2
[20] = Tmax in C57BL/6 mouse at 1 mg/kg, po administered as single dose; type: ADME, organism-based; settings: in vivo; method in brief: as §3
[21] = Cmax in C57BL/6 mouse liver at 1 mg/kg, po administered as single dose; type: ADME, organism-based; design: dose 1 mg/kg, route oral; method in brief: as §3
[22] = AUClast in C57BL/6 mouse liver at 1 mg/kg, po administered as single dose; type: ADME, organism-based; design: dose 1 mg/kg, time 0 - last, route oral; method in brief: as §3
Mus musculus [23] = assay: Induction of IFN-alpha production in C57BL/6 mouse plasma assessed as peak IFN-alpha level at 1 mg/kg, po administered as single dose by ELISA; type: functional; method in brief: as §2

Chain of Cytochrome P450 2D6 (P10635 whole entry): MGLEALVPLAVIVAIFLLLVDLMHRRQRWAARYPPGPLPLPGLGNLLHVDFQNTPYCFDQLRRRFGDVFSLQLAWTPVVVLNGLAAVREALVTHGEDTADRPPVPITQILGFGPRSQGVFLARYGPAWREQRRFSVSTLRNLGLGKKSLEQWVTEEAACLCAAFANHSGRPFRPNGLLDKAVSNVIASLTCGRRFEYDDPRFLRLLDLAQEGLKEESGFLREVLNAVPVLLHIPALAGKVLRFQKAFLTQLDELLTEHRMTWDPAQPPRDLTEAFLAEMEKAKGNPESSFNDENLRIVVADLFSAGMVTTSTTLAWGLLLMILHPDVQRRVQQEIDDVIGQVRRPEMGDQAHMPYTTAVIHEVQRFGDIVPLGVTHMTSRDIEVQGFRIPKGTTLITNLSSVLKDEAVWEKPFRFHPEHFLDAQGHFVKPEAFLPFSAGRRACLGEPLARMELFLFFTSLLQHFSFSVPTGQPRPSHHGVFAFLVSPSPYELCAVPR
Chain of Cytochrome P450 3A4 (P08684 whole entry): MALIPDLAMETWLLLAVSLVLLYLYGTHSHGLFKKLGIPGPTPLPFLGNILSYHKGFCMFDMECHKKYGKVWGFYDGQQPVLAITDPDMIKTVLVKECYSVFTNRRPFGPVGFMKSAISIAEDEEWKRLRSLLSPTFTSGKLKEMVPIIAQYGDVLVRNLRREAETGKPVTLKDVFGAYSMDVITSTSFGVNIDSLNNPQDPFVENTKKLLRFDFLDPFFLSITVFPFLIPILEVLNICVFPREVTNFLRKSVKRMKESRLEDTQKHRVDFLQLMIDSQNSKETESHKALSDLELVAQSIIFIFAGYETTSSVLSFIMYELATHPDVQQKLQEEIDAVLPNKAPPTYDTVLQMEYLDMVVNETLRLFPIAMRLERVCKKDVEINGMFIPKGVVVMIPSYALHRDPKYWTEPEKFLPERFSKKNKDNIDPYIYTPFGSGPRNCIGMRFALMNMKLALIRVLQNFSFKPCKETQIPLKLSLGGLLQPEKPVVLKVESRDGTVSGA

| SMILES | Ratio (Homo sapiens) | IC50 (Cytochrome P450 3A4) [µM] | IC50 (Cytochrome P450 1A2) [µM] | IC50 (Cytochrome P450 2C8) [µM] | IC50 (Cytochrome P450 2D6) [µM] | also measured |
| --- | --- | --- | --- | --- | --- | --- |
| CCCCNc1nc(N)nc2cccc(OCc3ccccc3OC)c12 | 90 | > 10 | 2.9 | > 10 | > 10 |  |
| CCCCNc1nc(N)nc2cccc(OCc3cccnc3)c12 |  | 6.7 | 0.9 | > 10 | > 10 |  |
| CCCCNc1nc(N)nc2cccc(C(=O)NC)c12 |  | > 10 | > 10 | > 10 | > 10 |  |
| CCCCNc1nc(N)nc2cccc(OCc3ccc(CO)cc3OC)c12 | > 200 | > 10 | > 10 | > 10 | 4.4 |  |
| CCCCNc1nc(N)nc2cccc(OCc3ccccc3)c12 | 10 |  | 0.3 | > 10 | 5.7 |  |
| CCCCNc1nc(N)nc2cccc(OCc3nccc(OC)c3OC)c12 |  | 9.9 | 4.1 | > 10 | > 10 |  |
| CCCCNc1nc(N)nc2cccc(C(=O)N[C@@H](C)c3ccccc3)c12 | > 250 | > 10 | > 10 | > 10 | > 10 | Tmax [1]: 240 min; Cmax [2]: 276 ng/mL; Cmax [3]: 87 ng/mL; AUC(0-t) [4]: 902 ng·h/mL; AUC(0-t) [5]: 439 ng·h/mL; AUClast [6]: 15841 ng·h/g; Kp [7]: 36; Time (Mus musculus [8]): 4 h; Tmax [9]: 60 min; Cmax [10]: 3230 ng/g; AUC(0-t) [11]: 365 ng·h/mL; AUClast [12]: 6619 ng·h/g; Fmax (Mus musculus [13]): 2800 pg/mL; Fmax (Mus musculus [14]): 325 pg/mg; bioavailability [15]: 20%; Cmax [16]: 4930 ng/g; metabolised at 0.25 h, 1 µM [17]: 54% |
| CCCCNc1nc(N)nc2cccc(C(=O)NCc3ccccc3)c12 |  | > 10 | > 10 | > 10 | 6.6 |  |
| CCCCNc1nc(N)nc2cccc(C(=O)NC(C)C)c12 |  | > 10 | > 10 | > 10 | > 10 |  |
| CCCCNc1nc(N)nc2cccc(C(=O)N(C)Cc3ccccc3)c12 |  | 8.5 | > 10 | > 10 | 5.6 | clearance [18]: 55 mL/min/kg; CL (Rattus norvegicus): 79%; Tmax [1]: 30 min; Cmax [2]: 209 ng/mL; Cmax [3]: 9 ng/mL; AUC(0-t) [4]: 621 ng·h/mL; AUC(0-t) [5]: 37 ng·h/mL; AUClast [6]: 1064 ng·h/g; Kp [7]: 30; bioavailability [15]: 1.2%; Cmax [16]: 369 ng/g; metabolised at 0.25 h, 1 µM [17]: 99% |
| CCCCNc1nc(N)nc2cccc(C(=O)N[C@H](C)c3ccccc3)c12 |  | > 10 | > 10 | > 10 | > 10 |  |
| CCCCNc1nc(N)nc2ccccc12 |  |  |  |  |  | clearance [18]: 163 mL/min/kg; Tmax [1]: 30 min; Cmax [2]: 583 ng/mL; Cmax [3]: 33 ng/mL; AUC(0-t) [4]: 1520 ng·h/mL; AUC(0-t) [5]: 56 ng·h/mL; AUClast [6]: 6450 ng·h/g; Kp [7]: > 100; Time (Mus musculus [19]): 1 h; Tmax [20]: 30 min; Cmax [21]: 207 ng/mL; AUC(0-t) [22]: 133 ng·h/mL; Fmax (Mus musculus [23]): 315 pg/mL; bioavailability [15]: 5.4%; Cmax [16]: 2030 ng/g; metabolised at 0.25 h, 1 µM [17]: 95% |
| CCCCNc1nc(N)nc2cccc(OCc3ccccn3)c12 |  | > 10 | 1.3 | > 10 | > 10 |  |
